{"source": "ChEMBL document CHEMBL4196123", "about": "“Discovery of an Orally Bioavailable Dual PI3K/mTOR Inhibitor Based on Sulfonyl-Substituted Morpholinopyrimidines” (ACS Med Chem Lett, 2018)", "key": {"Cytochrome P450 3A4 [1]": {"target": "T1, Cytochrome P450 3A4 (Homo sapiens, UniProt P08684)", "T1 sequence (P08684 whole entry)": "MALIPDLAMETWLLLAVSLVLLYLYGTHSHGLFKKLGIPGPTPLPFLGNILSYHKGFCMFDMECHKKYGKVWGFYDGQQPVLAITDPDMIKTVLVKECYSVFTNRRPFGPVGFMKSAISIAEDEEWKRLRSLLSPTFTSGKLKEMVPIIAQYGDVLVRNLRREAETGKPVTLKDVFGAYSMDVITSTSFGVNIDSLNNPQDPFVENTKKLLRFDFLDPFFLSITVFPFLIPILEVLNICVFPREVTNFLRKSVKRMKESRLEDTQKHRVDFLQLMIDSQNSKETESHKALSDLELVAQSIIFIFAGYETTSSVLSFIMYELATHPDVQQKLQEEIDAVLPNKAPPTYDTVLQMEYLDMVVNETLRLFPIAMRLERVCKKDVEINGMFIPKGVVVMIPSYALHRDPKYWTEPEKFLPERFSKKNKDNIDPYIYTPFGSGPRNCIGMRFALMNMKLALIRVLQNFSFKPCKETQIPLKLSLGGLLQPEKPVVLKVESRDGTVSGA", "experiment": "Inhibition of CYP3A4 in human liver microsomes using testosterone as substrate pretreated for 5 mins followed by NADPH addition and measured after 5 mins by LC-MS analysis", "type": "ADME"}, "[2]": {"experiment": "Half life in CD1 mouse at 10 mg/kg, po administered via gavage by LC-MS/MS analysis", "type": "ADME, organism-based", "conditions": "in vivo"}, "[3]": {"experiment": "Apparent permeability across apical to basolateral side in human Caco2 cells measured after 90 mins by LC-MS/MS analysis", "type": "ADME, cell-based", "conditions": "Caco-2"}, "Cytochrome P450 3A4 [4]": {"target": "T1, Cytochrome P450 3A4", "experiment": "Inhibition of CYP3A4 in human liver microsomes using midazolam as substrate pretreated for 5 mins followed by NADPH addition and measured after 5 mins by LC-MS analysis", "type": "ADME"}, "Cytochrome P450 2D6": {"target": "Cytochrome P450 2D6 (Homo sapiens, UniProt P10635)", "experiment": "Inhibition of CYP2D6 in human liver microsomes using bufuralol as substrate pretreated for 5 mins followed by NADPH addition and measured after 10 mins by LC-MS analysis", "type": "ADME"}, "[5]": {"experiment": "AUClast in CD1 mouse at 10 mg/kg, po administered via gavage by LC-MS/MS analysis", "type": "ADME, organism-based", "design": "dose 10 mg/kg, time 0 - last, route oral", "conditions": "in vivo"}, "[6]": {"experiment": "Cmax in CD1 mouse at 10 mg/kg, po administered via gavage by LC-MS/MS analysis", "type": "ADME, organism-based", "design": "dose 10 mg/kg, route oral", "conditions": "in vivo"}, "[7]": {"target": "PI3-kinase p110-delta/p85-alpha (Homo sapiens, UniProt O00329)", "sequence (P27986 whole entry)": "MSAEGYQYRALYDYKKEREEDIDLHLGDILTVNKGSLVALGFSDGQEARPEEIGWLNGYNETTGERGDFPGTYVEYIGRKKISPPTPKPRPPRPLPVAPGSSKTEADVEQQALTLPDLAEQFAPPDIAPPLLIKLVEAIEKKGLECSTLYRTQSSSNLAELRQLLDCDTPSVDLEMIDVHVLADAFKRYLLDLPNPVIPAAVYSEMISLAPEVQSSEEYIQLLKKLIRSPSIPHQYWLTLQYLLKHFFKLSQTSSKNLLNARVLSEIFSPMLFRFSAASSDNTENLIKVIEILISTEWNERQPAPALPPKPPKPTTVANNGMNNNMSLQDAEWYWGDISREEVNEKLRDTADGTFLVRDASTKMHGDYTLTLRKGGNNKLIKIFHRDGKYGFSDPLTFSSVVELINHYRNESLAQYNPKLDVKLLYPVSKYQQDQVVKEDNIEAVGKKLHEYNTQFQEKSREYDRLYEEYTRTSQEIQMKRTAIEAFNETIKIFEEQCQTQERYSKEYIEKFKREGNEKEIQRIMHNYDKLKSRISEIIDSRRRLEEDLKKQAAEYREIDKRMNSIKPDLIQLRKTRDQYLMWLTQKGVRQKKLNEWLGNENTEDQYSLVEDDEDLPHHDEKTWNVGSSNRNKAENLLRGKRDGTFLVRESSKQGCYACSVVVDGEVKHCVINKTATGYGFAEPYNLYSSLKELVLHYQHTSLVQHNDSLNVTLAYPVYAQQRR", "sequence (O00329 whole entry)": "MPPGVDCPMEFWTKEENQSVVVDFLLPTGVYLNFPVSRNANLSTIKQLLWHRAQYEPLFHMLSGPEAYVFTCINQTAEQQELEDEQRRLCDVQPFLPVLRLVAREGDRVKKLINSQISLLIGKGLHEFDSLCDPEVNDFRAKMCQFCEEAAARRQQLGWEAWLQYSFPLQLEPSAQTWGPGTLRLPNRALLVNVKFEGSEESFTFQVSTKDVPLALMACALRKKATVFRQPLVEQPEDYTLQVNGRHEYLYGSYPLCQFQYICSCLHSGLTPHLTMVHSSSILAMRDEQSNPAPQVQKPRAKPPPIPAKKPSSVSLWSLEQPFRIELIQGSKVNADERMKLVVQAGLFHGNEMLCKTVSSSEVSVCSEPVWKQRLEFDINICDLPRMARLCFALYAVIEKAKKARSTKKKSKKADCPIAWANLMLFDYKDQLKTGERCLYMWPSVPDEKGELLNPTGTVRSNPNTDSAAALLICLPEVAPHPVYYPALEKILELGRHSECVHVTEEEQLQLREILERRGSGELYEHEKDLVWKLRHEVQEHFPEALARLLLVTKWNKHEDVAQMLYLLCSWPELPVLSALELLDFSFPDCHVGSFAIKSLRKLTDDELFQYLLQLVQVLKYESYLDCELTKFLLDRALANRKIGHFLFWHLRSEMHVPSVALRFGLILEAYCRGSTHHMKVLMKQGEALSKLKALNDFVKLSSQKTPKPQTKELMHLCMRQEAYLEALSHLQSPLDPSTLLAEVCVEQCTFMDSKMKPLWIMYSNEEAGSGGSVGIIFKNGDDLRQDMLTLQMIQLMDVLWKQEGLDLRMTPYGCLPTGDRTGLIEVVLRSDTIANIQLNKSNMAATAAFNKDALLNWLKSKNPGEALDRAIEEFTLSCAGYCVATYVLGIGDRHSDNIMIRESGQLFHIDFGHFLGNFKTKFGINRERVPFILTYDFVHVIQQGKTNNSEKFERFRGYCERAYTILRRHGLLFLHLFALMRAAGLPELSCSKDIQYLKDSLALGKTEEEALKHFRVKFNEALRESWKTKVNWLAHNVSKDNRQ", "experiment": "Inhibition of recombinant human full-length N-terminal His6-tagged p110delta/recombinant human full length p85alpha expressed in baculovirus infected Sf21 insect cells using PIP2 as substrate measured after 1 hr by Alexa633 Tracer-based fluorescence polarization assay"}, "Cytochrome P450 1A2": {"target": "Cytochrome P450 1A2 (Homo sapiens, UniProt P05177)", "experiment": "Inhibition of CYP1A2 in human liver microsomes using phenacetin as substrate pretreated for 5 mins followed by NADPH addition and measured after 10 mins by LC-MS analysis", "type": "ADME"}, "[8]": {"experiment": "Efflux ratio of apparent permeability from basolateral to apical side over apical to basolateral side in human Caco2 cells after 90 mins by LC-MS/MS analysis", "type": "ADME, cell-based", "conditions": "Caco-2"}, "[9]": {"experiment": "Intrinsic clearance in human liver microsomes at […] pretreated up to 45 mins followed by NADPH addition and measured by LC-MS/MS analysis", "type": "ADME, microsome", "conditions": "read-out: CLH"}, "[10]": {"experiment": "Clearance in CD1 mouse at 5 mg/kg, iv by LC-MS/MS analysis", "type": "ADME, organism-based", "conditions": "in vivo"}, "PI3K p110 beta/p85 alpha": {"target": "PI3K p110 beta/p85 alpha (Homo sapiens, UniProt P42338)", "experiment": "Inhibition of recombinant human full-length N-terminal His6-tagged p110beta/recombinant human full length p85alpha expressed in baculovirus infected Sf21 insect cells using PIP2 as substrate measured after 1 hr by Alexa633 Tracer-based fluorescence polarization assay"}, "Cytochrome P450 2C9": {"target": "Cytochrome P450 2C9 (Homo sapiens, UniProt P11712)", "sequence (P11712 whole entry)": "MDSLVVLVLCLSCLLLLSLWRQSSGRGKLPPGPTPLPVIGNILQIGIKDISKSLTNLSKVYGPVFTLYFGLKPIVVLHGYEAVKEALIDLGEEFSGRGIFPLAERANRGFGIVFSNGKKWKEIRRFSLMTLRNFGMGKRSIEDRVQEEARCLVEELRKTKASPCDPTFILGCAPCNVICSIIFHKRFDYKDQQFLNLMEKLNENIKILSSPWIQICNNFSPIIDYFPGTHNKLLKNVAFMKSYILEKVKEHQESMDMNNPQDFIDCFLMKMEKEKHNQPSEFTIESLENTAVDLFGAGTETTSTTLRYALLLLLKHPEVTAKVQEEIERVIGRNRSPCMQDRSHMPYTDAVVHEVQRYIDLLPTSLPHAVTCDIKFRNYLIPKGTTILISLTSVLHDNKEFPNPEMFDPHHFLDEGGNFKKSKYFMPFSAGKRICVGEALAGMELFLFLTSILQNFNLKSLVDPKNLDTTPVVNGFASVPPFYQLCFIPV", "experiment": "Inhibition of CYP2C9 in human liver microsomes using diclofenac as substrate pretreated for 5 mins followed by NADPH addition and measured after 10 mins by LC-MS analysis", "type": "ADME"}, "[11]": {"target": "PI3-kinase p110-alpha/p85-alpha (Homo sapiens, UniProt P42336, E545K)", "sequence (P42336 whole entry E545K, looked up)": "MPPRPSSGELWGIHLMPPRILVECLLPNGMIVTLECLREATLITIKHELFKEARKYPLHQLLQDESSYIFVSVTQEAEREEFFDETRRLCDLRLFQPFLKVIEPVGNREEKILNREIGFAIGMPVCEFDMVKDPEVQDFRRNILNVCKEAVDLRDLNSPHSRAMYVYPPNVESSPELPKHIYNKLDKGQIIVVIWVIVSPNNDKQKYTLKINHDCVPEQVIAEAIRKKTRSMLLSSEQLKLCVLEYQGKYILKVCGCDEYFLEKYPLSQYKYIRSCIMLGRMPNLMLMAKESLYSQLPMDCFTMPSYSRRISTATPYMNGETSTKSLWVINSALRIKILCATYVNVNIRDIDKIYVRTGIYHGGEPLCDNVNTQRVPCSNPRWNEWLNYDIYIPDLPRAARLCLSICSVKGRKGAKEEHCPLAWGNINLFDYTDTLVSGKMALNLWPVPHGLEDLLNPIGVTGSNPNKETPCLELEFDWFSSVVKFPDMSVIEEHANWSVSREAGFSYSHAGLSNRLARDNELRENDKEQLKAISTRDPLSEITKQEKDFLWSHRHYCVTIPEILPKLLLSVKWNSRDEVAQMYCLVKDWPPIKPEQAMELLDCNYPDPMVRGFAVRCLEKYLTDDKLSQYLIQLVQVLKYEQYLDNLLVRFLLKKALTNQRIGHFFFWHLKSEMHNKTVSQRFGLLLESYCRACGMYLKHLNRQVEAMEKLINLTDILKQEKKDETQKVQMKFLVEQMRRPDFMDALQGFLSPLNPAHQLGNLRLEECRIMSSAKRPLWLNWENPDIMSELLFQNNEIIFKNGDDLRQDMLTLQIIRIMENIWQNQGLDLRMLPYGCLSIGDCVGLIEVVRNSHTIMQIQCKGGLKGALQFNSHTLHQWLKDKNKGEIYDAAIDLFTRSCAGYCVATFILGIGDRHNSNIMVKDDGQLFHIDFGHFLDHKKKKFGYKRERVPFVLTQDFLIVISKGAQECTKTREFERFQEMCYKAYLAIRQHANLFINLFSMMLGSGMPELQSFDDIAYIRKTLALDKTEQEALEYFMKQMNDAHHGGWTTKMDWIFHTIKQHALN", "experiment": "Inhibition of recombinant human His-tagged p85alpha/p110alpha E545K mutant expressed in insect cells"}, "[12]": {"experiment": "Intrinsic clearance in mouse liver microsomes at […] pretreated up to 45 mins followed by NADPH addition and measured by LC-MS/MS analysis", "type": "ADME, microsome", "conditions": "read-out: CLH"}, "HUVEC": {"tested_on": "HUVEC", "experiment": "Cytotoxicity against HUVEC after 72 hrs by MTT assay", "type": "cell-based", "conditions": "Homo sapiens"}, "Mus musculus": {"tested_on": "Mus musculus", "experiment": "Toxicity in Balb/c nu/nu mouse xenografted with human HT-29 cells harboring PIK3CA P449T mutant assessed as body weight loss at 7.5 mg/kg, po administered daily via gavage for 27 days relative to control", "type": "organism-based", "conditions": "in vivo, 648 h", "outline": "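Balb/c nu/nu mice with HT-29 xenografts (mean tumor about 240 mm³) received daily oral gavage for 27 days. Body weight change was measured and plotted over time. Mean ± SEM, n = 6.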"}, "HT-29 [13]": {"tested_on": "HT-29", "experiment": "Antitumor activity against human HT-29 cells harboring PIK3CA P449T mutant xenografted in Balb/c nu/nu mouse assessed as tumor growth inhibition at 7.5 mg/kg, po administered daily via gavage for 27 days relative to control", "type": "functional", "conditions": "HT-29, po, 648 h, read-out: TGI", "outline": "(§1)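 Balb/c nu/nu mice carrying HT-29 xenografts were dosed by daily oral gavage for 27 days, starting when mean tumor size was about 240 mm³; vehicle group as control. Tumor volume estimated over time, and TGI calculated after 27 days. Mean ± SEM, n = 6. Dunnett's multiple comparison test.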"}, "[14]": {"experiment": "AUClast in CD1 mouse at 5 mg/kg, iv by LC-MS/MS analysis", "type": "ADME, organism-based", "design": "dose 5 mg/kg, time 0 - last, route intravenous", "conditions": "in vivo"}, "[15]": {"experiment": "Volume of distribution at steady state in CD1 mouse at 5 mg/kg, iv by LC-MS/MS analysis", "type": "ADME, organism-based", "conditions": "in vivo, read-out: Vdss"}, "[16]": {"experiment": "Half life in CD1 mouse at 5 mg/kg, iv by LC-MS/MS analysis", "type": "ADME, organism-based", "conditions": "in vivo"}, "T47D": {"tested_on": "T47D", "experiment": "Antiproliferative activity against human T47D cells harboring PI3KCA H1047R mutant after 72 hrs by MTT assay", "type": "functional, cell-based"}, "[17]": {"target": "Voltage-gated inwardly rectifying potassium channel KCNH2 (Homo sapiens, UniProt Q12809)", "experiment": "Inhibition of recombinant human ERG expressed in CHO cells by automated whole cell patch clamp Qpatch method", "type": "cell-based"}, "Cytochrome P450 2C19": {"target": "Cytochrome P450 2C19 (Homo sapiens, UniProt P33261)", "sequence (P33261 whole entry)": "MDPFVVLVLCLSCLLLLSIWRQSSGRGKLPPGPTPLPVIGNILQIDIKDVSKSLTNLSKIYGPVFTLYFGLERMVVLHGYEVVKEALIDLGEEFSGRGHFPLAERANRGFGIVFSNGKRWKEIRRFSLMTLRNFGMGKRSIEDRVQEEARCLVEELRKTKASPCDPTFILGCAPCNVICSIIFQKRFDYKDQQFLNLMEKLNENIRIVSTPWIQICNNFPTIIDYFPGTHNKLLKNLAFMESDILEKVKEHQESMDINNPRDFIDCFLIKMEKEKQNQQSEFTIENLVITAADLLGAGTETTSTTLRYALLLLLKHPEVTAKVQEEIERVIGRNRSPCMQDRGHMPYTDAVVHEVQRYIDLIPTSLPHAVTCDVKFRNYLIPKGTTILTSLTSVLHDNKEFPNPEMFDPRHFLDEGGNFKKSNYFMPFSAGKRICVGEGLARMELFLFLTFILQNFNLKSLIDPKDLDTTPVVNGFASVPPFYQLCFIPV", "experiment": "Inhibition of CYP2C19 in human liver microsomes using S-Mephenytoin as substrate pretreated for 5 mins followed by NADPH addition and measured after 45 mins by LC-MS analysis", "type": "ADME"}, "[18]": {"target": "PI3-kinase p110-alpha/p85-alpha (Homo sapiens, UniProt P42336)", "sequence (P27986 whole entry)": "as the sequence (P27986 whole entry) above", "sequence (P42336 whole entry)": "as the sequence (P42336 whole entry E545K, looked up) above, with K545E counted along it", "experiment": "Inhibition of recombinant human full length N-terminal His-tagged p110alpha/p85alpha expressed in baculovirus expression system using PIP2 as substrate measured after 1 hr by Alexa633 Tracer-based fluorescence polarization assay", "outline": "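PI3Kα enzyme inhibition; IC50 is the mean of duplicate measurements.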"}, "HT-29 [19]": {"tested_on": "HT-29", "experiment": "Antitumor activity against human HT-29 cells harboring PIK3CA P449T mutant xenografted in Balb/c nu/nu mouse assessed as tumor growth inhibition at 3.75 mg/kg, po administered daily via gavage for 27 days relative to control", "type": "functional", "conditions": "HT-29, po, 648 h, read-out: TGI", "outline": "as §1"}, "Cytochrome P450 2C8": {"target": "Cytochrome P450 2C8 (Homo sapiens, UniProt P10632)", "experiment": "Inhibition of CYP2C8 in human liver microsomes using paclitaxel as substrate pretreated for 5 mins followed by NADPH addition and measured after 10 mins by LC-MS analysis", "type": "ADME"}, "Cytochrome P450 2B6": {"target": "Cytochrome P450 2B6 (Homo sapiens, UniProt P20813)", "sequence (P20813 whole entry)": "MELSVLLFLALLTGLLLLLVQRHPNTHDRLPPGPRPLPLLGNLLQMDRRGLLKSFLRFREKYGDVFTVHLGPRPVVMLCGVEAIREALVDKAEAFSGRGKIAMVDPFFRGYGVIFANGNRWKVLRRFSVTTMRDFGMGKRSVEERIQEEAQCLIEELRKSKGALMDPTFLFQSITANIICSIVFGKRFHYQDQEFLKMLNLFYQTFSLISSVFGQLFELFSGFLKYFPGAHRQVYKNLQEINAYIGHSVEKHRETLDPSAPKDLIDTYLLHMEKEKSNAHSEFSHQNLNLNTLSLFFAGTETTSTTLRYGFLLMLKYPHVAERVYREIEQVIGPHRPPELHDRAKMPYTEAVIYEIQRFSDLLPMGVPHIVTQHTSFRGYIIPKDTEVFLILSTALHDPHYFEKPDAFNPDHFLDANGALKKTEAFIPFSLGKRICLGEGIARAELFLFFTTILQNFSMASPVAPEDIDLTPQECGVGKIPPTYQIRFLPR", "experiment": "Inhibition of CYP2B6 in human liver microsomes using bupropion as substrate pretreated for 5 mins followed by NADPH addition and measured after 10 mins by LC-MS analysis", "type": "ADME"}, "[20]": {"target": "Serine/threonine-protein kinase mTOR (Homo sapiens, UniProt P42345)", "experiment": "Inhibition of recombinant human GST-tagged mTOR catalytic domain (1360 to 2549 residues) expressed in baculovirus expression system using GFP-4EBP1 as substrate measured after 1 hr by Lathascreen method"}, "[21]": {"experiment": "Tmax in CD1 mouse at 10 mg/kg, po administered via gavage by LC-MS/MS analysis", "type": "ADME, organism-based", "conditions": "in vivo"}}, "data": [{"smiles": "C[C@H]1COCCN1c1nc(-c2cnc(N)cc2F)cc(C2(S(C)(=O)=O)CC2)n1", "values": [{"measurement": "IC50", "setting": "Cytochrome P450 3A4 [1]", "value": "> 10000", "unit": "nM"}, {"measurement": "half-life", "setting": "[2]", "value": 2.87, "unit": "h"}, {"measurement": "Papp A→B at 1.5 h", "setting": "[3]", "value": "> 10", "unit": "×10⁻⁶ cm/s"}, {"measurement": "IC50", "setting": "Cytochrome P450 3A4 [4]", "value": "> 10000", "unit": "nM"}, {"measurement": "IC50", "setting": "Cytochrome P450 2D6", "value": "> 10000", "unit": "nM"}, {"measurement": "AUC(0-t)", "setting": "[5]", "value": 10400, "unit": "ng·h/mL"}, {"measurement": "Cmax", "setting": "[6]", "value": 2980, "unit": "ng/mL"}, {"measurement": "IC50", "setting": "[7]", "value": 46, "unit": "nM"}, {"measurement": "IC50", "setting": "Cytochrome P450 1A2", "value": "> 10000", "unit": "nM"}, {"measurement": "efflux ratio at 1.5 h", "setting": "[8]", "value": 0.66}, {"measurement": "CLint scaled", "setting": "[9]", "value": "5 to 16", "unit": "mL/min/kg"}, {"measurement": "clearance", "setting": "[10]", "value": 15.2, "unit": "mL/min/kg"}, {"measurement": "IC50", "setting": "PI3K p110 beta/p85 alpha", "value": 376, "unit": "nM"}, {"measurement": "IC50", "setting": "Cytochrome P450 2C9", "value": "> 10000", "unit": "nM"}, {"measurement": "IC50", "setting": "[11]", "value": 11, "unit": "nM"}, {"measurement": "CLint scaled", "setting": "[12]", "value": "40 to 140", "unit": "mL/min/kg"}, {"measurement": "IC50", "setting": "HUVEC", "value": 108, "unit": "nM"}, {"measurement": "Activity", "setting": "Mus musculus", "value": 15, "unit": "%"}, {"measurement": "inhibition in vivo at 7.5 mg/kg", "setting": "HT-29 [13]", "value": 72.9, "unit": "%"}, {"measurement": "AUC(0-t)", "setting": "[14]", "value": 5440, "unit": "ng·h/mL"}, {"measurement": "Vd", "setting": "[15]", "value": 1.4, "unit": "L/kg"}, {"measurement": "half-life", "setting": "[16]", "value": 1.59, "unit": "h"}, {"measurement": "IC50", "setting": "T47D", "value": 30, "unit": "nM"}, {"measurement": "IC50", "setting": "[17]", "value": "> 30000", "unit": "nM"}, {"measurement": "IC50", "setting": "Cytochrome P450 2C19", "value": "> 10000", "unit": "nM"}, {"measurement": "IC50", "setting": "[18]", "value": "10 to 20", "unit": "nM"}, {"measurement": "inhibition in vivo at 3.75 mg/kg", "setting": "HT-29 [19]", "value": 54.4, "unit": "%"}, {"measurement": "IC50", "setting": "Cytochrome P450 2C8", "value": "> 10000", "unit": "nM"}, {"measurement": "IC50", "setting": "Cytochrome P450 2B6", "value": "> 10000", "unit": "nM"}, {"measurement": "IC50", "setting": "[20]", "value": 186, "unit": "nM"}, {"measurement": "Tmax", "setting": "[21]", "value": 0.25, "unit": "h"}]}]}
